Test results published in ChEMBL document CHEMBL4602711, “Catching a Moving Target: Comparative Modeling of Flaviviral NS2B-NS3 Reveals Small Molecule Zika Protease Inhibitors” (ACS Med Chem Lett, 2020).
The source made the active and inactive calls.

Legend:
[1] = molecular target: Nonstructural protein 3 (Zika virus) (UniProt A0A024AXB9); assay: Inhibition of Zika virus NS2B-NS3 protease at <50 uM using Bz-Nle-Lys-Lys-Arg-AMC as substrate preincubated for 10 mins followed by substrate addition and measured for 70 secs by fluorophotometric analysis
Nonstructural protein 3 = Nonstructural protein 3 (Zika virus, UniProt A0A024AXB9); assay: Inhibition of Zika virus NS2B-NS3 protease using Bz-Nle-Lys-Lys-Arg-AMC as substrate preincubated for 10 mins followed by substrate addition and measured for 70 secs by fluorophotometric analysis
Method in brief: (§1)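 Ki values were obtained by fluorescence-based protease assays, only for ligands below the 50 μM inhibition cutoff. The commercially available racemic mixtures were tested.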

[2] = molecular target: Genome polyprotein (West Nile virus) (UniProt P06935); assay: Inhibition of C-terminal His6-tagged West Nile virus NS2B (52 to 96 residues)-G4SG4-NS3 (1 to 184 residues) expressed in Escherichia coli BL21(DE3) cells at <50 uM using Boc-Gly-Lys-Arg-AMC33 as substrate measured for 600 secs by fluorescence based assay
Genome polyprotein = Genome polyprotein (West Nile virus, UniProt P06935); assay: Inhibition of C-terminal His6-tagged West Nile virus NS2B (52 to 96 residues)-G4SG4-NS3 (1 to 184 residues) expressed in Escherichia coli BL21(DE3) cells using Boc-Gly-Lys-Arg-AMC33 as substrate measured for 600 secs by fluorescence based assay; method in brief: as §1
[3] = Inhibition of N-terminal His6-tagged DENV2 NS2B-NS3 protease using Boc-Gly-Lys-Arg-AMC33 as substrate measured for 600 secs by fluorescence based assay; design: species or system dengue virus type 2; method in brief: as §1
dengue virus type 2 = assay: Inhibition of N-terminal His6-tagged DENV2 NS2B-NS3 protease at<50 uM using Boc-Gly-Lys-Arg-AMC33 as substrate measured for 600 secs by fluorescence based assay

Chain of Genome polyprotein (P06935 1371-1501 limits assumed): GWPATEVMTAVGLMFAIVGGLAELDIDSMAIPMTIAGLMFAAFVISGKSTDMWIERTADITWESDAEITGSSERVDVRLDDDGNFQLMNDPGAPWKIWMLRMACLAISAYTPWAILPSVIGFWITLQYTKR
Chain of Genome polyprotein (P06935 1502-2120 limits assumed): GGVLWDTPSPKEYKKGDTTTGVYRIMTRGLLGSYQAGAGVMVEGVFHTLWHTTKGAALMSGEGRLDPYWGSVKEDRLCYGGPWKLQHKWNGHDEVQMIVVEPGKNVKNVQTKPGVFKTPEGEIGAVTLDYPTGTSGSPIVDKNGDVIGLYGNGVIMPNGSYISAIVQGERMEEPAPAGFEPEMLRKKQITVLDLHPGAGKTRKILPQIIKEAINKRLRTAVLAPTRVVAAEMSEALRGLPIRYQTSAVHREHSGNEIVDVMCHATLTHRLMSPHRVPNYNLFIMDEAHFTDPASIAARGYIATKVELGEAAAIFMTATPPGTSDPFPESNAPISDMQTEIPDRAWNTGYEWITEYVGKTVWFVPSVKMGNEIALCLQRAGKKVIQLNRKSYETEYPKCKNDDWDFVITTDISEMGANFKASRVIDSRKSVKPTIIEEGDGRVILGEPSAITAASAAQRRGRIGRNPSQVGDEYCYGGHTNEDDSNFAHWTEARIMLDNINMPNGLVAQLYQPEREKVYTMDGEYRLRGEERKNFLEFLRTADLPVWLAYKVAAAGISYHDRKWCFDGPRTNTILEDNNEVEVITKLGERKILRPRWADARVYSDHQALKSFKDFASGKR
Chain of Nonstructural protein 3 (A0A024AXB9 whole entry): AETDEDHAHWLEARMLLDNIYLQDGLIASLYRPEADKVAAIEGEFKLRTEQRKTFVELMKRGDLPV
Chain of Nonstructural protein 3 (Zika virus) (A0A024AXB9 as listed by the source): as the sequence (A0A024AXB9 whole entry) above
Chain of Genome polyprotein (West Nile virus) (P06935 whole entry, the tested form may be a part): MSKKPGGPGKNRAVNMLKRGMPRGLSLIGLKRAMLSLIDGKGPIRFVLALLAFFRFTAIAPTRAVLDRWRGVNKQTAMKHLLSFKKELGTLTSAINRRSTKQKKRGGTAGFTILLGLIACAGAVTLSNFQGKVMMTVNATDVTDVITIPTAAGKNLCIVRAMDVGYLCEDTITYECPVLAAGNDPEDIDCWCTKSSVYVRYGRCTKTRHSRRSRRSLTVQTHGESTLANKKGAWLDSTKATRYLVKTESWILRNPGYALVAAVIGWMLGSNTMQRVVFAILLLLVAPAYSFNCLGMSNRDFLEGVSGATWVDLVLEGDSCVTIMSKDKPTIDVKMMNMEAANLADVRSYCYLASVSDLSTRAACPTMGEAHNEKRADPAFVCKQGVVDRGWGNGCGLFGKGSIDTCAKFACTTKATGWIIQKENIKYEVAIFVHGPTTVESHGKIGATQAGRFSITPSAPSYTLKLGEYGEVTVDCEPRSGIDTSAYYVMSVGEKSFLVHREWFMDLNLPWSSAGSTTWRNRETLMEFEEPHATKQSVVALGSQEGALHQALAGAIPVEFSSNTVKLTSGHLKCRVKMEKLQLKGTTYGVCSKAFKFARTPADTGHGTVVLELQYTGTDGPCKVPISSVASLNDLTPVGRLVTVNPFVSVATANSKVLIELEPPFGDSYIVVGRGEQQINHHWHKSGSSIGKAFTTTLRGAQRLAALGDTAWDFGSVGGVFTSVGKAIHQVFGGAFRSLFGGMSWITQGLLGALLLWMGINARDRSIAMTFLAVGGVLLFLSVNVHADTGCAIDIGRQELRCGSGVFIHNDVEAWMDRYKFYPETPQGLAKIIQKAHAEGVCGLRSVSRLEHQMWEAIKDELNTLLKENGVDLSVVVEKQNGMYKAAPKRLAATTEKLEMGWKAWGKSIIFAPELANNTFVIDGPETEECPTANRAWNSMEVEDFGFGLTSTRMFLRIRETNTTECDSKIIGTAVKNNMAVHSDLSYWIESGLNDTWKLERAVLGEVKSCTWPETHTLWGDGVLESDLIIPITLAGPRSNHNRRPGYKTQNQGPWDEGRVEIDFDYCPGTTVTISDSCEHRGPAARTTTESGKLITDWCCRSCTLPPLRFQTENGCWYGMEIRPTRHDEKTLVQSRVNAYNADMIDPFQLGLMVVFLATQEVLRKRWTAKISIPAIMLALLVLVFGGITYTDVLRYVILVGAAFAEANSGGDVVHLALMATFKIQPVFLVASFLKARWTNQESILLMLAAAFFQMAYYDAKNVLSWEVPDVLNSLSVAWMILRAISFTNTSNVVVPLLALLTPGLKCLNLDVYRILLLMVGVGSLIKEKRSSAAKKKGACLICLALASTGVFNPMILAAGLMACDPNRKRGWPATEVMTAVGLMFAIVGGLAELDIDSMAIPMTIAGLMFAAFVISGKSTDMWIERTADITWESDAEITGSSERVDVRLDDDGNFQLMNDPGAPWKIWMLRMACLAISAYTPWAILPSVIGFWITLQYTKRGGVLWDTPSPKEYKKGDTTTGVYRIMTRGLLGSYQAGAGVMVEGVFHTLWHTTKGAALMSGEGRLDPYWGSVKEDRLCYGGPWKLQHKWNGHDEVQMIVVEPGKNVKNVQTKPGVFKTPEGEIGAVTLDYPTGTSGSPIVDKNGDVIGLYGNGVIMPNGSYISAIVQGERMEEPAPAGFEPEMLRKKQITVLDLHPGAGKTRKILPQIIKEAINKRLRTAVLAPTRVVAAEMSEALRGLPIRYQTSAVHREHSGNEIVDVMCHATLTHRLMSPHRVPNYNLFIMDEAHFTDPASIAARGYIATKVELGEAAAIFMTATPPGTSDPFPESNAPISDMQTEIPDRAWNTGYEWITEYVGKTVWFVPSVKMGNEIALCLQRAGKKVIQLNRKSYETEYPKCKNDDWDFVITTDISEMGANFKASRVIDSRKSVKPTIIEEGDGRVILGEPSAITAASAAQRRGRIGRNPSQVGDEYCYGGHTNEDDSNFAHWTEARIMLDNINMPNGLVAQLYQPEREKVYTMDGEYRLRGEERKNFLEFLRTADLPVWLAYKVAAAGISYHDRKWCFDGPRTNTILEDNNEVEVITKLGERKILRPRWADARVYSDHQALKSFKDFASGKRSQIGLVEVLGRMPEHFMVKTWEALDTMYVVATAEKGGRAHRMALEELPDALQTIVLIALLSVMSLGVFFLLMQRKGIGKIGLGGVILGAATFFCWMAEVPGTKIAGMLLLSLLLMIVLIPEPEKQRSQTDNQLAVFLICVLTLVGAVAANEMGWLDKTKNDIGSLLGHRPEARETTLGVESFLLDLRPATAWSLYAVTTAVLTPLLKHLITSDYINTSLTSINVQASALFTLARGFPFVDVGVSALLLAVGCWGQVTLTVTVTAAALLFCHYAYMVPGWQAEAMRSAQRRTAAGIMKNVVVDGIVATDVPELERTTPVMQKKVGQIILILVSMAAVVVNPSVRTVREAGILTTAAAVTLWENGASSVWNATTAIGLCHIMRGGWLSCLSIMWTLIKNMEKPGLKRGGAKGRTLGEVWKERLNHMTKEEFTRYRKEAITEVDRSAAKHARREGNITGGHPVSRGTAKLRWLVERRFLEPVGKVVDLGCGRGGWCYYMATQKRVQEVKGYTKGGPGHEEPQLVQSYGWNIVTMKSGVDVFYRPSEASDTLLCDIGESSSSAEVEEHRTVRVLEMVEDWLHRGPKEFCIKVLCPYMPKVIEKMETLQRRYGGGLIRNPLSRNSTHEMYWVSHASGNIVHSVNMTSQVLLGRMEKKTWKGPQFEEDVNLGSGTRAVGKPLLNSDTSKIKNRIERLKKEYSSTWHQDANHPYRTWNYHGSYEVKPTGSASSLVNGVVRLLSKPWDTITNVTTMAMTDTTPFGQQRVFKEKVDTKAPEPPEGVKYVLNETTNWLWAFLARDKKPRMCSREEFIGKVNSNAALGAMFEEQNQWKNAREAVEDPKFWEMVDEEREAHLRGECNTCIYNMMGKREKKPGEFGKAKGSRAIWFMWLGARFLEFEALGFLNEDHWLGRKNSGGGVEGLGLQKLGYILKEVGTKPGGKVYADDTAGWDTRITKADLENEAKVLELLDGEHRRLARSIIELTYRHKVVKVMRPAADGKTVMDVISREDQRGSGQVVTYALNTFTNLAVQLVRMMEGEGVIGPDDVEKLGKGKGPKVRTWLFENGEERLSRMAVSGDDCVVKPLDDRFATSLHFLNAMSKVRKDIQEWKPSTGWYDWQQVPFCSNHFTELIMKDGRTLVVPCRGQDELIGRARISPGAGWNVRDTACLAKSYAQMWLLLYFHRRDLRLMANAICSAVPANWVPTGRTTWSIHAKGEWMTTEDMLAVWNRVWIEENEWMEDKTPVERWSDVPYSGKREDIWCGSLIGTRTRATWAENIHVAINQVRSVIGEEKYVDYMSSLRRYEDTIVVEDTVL

Row | Compound | inhibition [1] | Ki (Nonstructural protein 3) [µM] | inhibition [2] | Ki (Genome polyprotein) [µM] | Ki [3] [nM] | inhibition (dengue virus type 2)
1 | COc1cc(CN2CC(O)C2)ccc1OCC(O)CN1CCC(O)CC1 (stereo not given) | Active | 11.5 | Active | 7.4 |  | 
2 | Cc1ccc(C(=O)NCC(O)CN2CCCC2)cc1OCCN (stereo not given) | Active | 2.3 | Active | 25.5 | 90 | Active
